Source: ChEMBL document CHEMBL4680079, “Discovery of a Quinoline-4-carboxamide Derivative with a Novel Mechanism of Action, Multistage Antimalarial Activity, and Potent in Vivo Efficacy” (J Med Chem, 2016)
Values after ≈ are worked out from the molar mass of the structure shown.

Experiments:
Plasmodium falciparum = test: Antiplasmodial activity against chloroquine-sensitive Plasmodium falciparum 3D7 infected in human red blood cells assessed as growth inhibition by SYBR Green fluorescence assay; format: functional, organism-based, RBC; conditions: 3D7, Erythrocyte
How it was run: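 P. falciparum 3D7 grown in 5% human red cells in RPMI 1640 (pH 7.3) with 0.5% Albumax II, hypoxanthine and gentamicin at 37°C under 1% O₂/3% CO₂. Growth measured by SYBR green fluorescence (ex 485/em 528 nm), with mefloquine as assay control. EC50 calculated.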

MRC5 = test: Antiproliferative activity against human MRC5 cells assessed as reduction in cell viability after 68 hrs by resazurin dye based fluorescence assay; conditions: MRC5, 68 h
How it was run: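 MRC-5 fibroblasts plated overnight as monolayers, exposed to compound pre-diluted in MEM for 68 h. Resazurin then added (final 50 μM) for 3 h, fluorescence read at ex 528/em 590 nm. Signal converted to % inhibition against high- and no-inhibition controls. Plates accepted at Z' > 0.5.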

[1] = Intrinsic clearance in CD1 mouse liver microsomes at 0.5 uM in presence of NADPH incubated upto 30 mins by UPLC-MS/MS analysis; format: ADME, Microsome; conditions: 0.5 h
How it was run: (§1)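 Compound at 0.5 μM incubated with female CD1 mouse, male Sprague-Dawley rat or pooled human liver microsomes (0.5 mg/mL, 50 mM potassium phosphate, pH 7.4). Reaction started with excess NADPH. Samples taken at 0-30 min, quenched in acetonitrile, analysed by UPLC-MS/MS. Verapamil used as control, single time course.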

[2] = Kinetic aqueous solubility of the compound by laser nephelometry; format: physicochemical; conditions: read-out: Kinetic_solubility
How it was run: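 Kinetic solubility measured by laser nephelometry. DMSO serial dilutions diluted into water to give final 100–5 μg/mL at 1.0% DMSO. Read immediately, in triplicate aliquots.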

[3] = Permeability of the compound at 10 uM incubated for 5 hrs by UPLC-MS/MS analysis based PAMPA method; format: ADME; conditions: read-out: permeability
How it was run: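 PAMPA run on a lipid-oil-lipid tri-layer filter at pH 7.4. Compound at 10 μM in PBS (DMSO ≤5%) in donor wells, PBS in acceptor wells, kept 5 h at room temperature. Both compartments quantified by UPLC-MS/MS. Data accepted only when recovery exceeded 70%.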

[4] = Intrinsic clearance in Sprague-Dawley rat liver microsomes at 0.5 uM in presence of NADPH incubated upto 30 mins by UPLC-MS/MS analysis; format: ADME, Microsome; conditions: 0.5 h; how it was run: as §1
[5] = Intrinsic clearance in human liver microsomes at 0.5 uM in presence of NADPH incubated upto 30 mins by UPLC-MS/MS analysis; format: ADME, Microsome; conditions: 0.5 h; how it was run: as §1
[6] = Protein binding in CD1 mouse plasma measured after 5 hr by UPLC-MS/MS analysis based equilibrium dialysis method; format: ADME, cell-free; conditions: mouse, 5 h
How it was run: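 Equilibrium dialysis of female CD1 mouse plasma spiked at 10 μg/mL (12-14 kDa membrane) against isotonic buffer for 5 h at ~37°C with shaking. Unbound fraction taken as the buffer/plasma peak-area ratio by UPLC-MS/MS. n=6 replicates, run in triplicate.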

[7] = target: Voltage-gated inwardly rectifying potassium channel KCNH2 (Homo sapiens, UniProt Q12809); test: Inhibition of human ERG by IonWorks patch-clamp electrophysiology method
Sequence of Voltage-gated inwardly rectifying potassium channel KCNH2 (Q12809 whole entry): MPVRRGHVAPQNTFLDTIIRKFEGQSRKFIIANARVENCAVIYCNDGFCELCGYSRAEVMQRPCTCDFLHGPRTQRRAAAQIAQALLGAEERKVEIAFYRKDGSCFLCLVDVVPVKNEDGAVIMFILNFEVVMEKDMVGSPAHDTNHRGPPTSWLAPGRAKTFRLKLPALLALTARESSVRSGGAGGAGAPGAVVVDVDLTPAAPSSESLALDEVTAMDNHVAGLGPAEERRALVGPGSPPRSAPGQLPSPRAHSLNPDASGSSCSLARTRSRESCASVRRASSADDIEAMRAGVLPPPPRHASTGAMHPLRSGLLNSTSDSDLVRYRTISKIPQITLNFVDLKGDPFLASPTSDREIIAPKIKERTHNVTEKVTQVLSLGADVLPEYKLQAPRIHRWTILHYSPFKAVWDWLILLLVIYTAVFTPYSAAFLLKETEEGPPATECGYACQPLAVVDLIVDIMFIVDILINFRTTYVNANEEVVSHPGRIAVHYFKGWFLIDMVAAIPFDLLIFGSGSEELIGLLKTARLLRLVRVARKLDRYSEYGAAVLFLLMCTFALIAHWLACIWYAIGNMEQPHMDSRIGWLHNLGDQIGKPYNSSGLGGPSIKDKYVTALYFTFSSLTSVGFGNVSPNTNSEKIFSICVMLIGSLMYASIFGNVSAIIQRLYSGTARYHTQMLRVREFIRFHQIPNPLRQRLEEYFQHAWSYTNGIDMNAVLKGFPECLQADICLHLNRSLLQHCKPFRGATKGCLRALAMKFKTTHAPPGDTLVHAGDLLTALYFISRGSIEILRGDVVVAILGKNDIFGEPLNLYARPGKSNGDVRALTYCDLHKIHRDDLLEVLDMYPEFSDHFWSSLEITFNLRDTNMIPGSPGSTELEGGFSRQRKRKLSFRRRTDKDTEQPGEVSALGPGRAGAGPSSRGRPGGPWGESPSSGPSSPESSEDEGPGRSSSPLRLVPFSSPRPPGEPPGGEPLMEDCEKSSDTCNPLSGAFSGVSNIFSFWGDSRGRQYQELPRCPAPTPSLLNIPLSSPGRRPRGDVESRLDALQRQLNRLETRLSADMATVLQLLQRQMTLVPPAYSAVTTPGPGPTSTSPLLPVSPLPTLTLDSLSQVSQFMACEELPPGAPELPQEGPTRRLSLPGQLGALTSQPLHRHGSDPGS
How it was run: (§2)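 hERG K⁺ channel inhibition measured by IonWorks patch-clamp electrophysiology. Eight-point concentration-response curves made from 3-fold serial dilutions down from the maximum final assay concentration. Each curve generated on 2 occasions.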

hERG (KCNH2) = hERG (KCNH2) (Homo sapiens, UniProt Q12809); test: Inhibition of human ERG at 11 uM by IonWorks patch-clamp electrophysiology method relative to control; how it was run: as §2
Sequence of hERG (KCNH2) (Q12809 whole entry): as above

[8] = Clearance in NMRI mouse blood at 3 mg/kg, iv administered as bolus dose by UPLC-MS/MS analysis; format: ADME, organism-based
How it was run: (§3)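 Intravenous bolus solution, 3 mg free base/kg (5 mL/kg; 10% DMSO, 90% saline), given to female NMRI mice (n=3). Compound level in blood determined by UPLC-MS/MS. PK parameters derived from the blood concentration-time curve.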

[9] = Volume of distribution at steady state in NMRI mouse at 3 mg/kg, iv administered as bolus dose by UPLC-MS/MS analysis; format: ADME, organism-based; conditions: in vivo, read-out: Vdss; how it was run: as §3
[10] = Half-life in NMRI mouse at 3 mg/kg, iv administered as bolus dose by UPLC-MS/MS analysis; format: ADME, organism-based; conditions: in vivo; how it was run: as §3
[11] = Cmax in NMRI mouse at 10 mg/kg, po administered as gavage by UPLC-MS/MS analysis; format: ADME, organism-based; design: route oral, dose 10 mg/kg; conditions: in vivo
How it was run: (§4)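 Female NMRI mice (n=3) dosed by oral gavage as a solution at 10 mg free base/kg (10 mL/kg; vehicle 5 or 10% DMSO, 40% PEG400). Blood levels measured by UPLC-MS/MS. Parameters derived from the blood concentration-time curve.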

[12] = AUC in NMRI mouse at 10 mg/kg, po administered as gavage by UPLC-MS/MS analysis; format: ADME, organism-based; design: dose 10 mg/kg; conditions: in vivo; how it was run: as §4
[13] = Tmax in NMRI mouse at 10 mg/kg, po administered as gavage by UPLC-MS/MS analysis; format: ADME, organism-based; conditions: in vivo; how it was run: as §4
[14] = Oral bioavailability in NMRI mouse at 10 mg/kg administered via gavage by UPLC-MS/MS analysis; format: ADME, organism-based; conditions: in vivo; how it was run: as §4
Plasmodium berghei [15] = test: Antiplasmodial activity against Plasmodium berghei ANKA infected in NMRI mouse assessed as reduction in parasitemia at 30 mg/kg, po QD for 4 days; format: functional; design: scale not given: the % may be the effect or the level left; conditions: time 4 day
How it was run: (§5)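 Female NMRI mice (n=3 per group, randomized, not blinded) infected with GFP-transfected P. berghei ANKA. Oral dosing once daily for 4 days in 10% DMSO/40% PEG400/50% water or HPMC suspension vehicle. Parasitaemia measured by flow cytometry on blood collected 96 h after infection. Mice watched for toxicity over 4 h post-dose each day.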

Plasmodium berghei [16] = test: Antiplasmodial activity against Plasmodium berghei ANKA infected in NMRI mouse assessed as survival days at 30 mg/kg, po QD for 4 days; format: functional; conditions: time 4 day
[17] = Toxicity in NMRI mouse assessed as maximum tolerated dose administered twice a day for 4 days; conditions: in vivo, time 4 day
HepG2 = test: Antiproliferative activity against human HepG2 cells assessed as reduction in cell viability; format: cell-based
Plasmodium berghei [18] = test: Antiplasmodial activity against Plasmodium berghei ANKA infected in NMRI mouse assessed as reduction in parasitemia at 1 mg/kg, po QD for 4 days; format: functional; design: scale not given: the % may be the effect or the level left; conditions: time 4 day; how it was run: as §5
Plasmodium berghei [19] = test: Antiplasmodial activity against Plasmodium berghei ANKA infected in NMRI mouse assessed as survival days at 1 mg/kg, po QD for 4 days; format: functional; conditions: time 4 day
[20] = Clearance in Sprague-Dawley rat blood at 1 mg/kg, iv administered as bolus dose by UPLC-MS/MS analysis; format: ADME, organism-based
How it was run: (§6)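 Male Sprague Dawley rats (n=3/route) received an iv bolus solution at 1 mg free base/kg (5 mL/kg; 5% DMSO in saline). Blood sampled from 5 min to 30 or 48 h post-dose, mixed with two volumes water, frozen, then analysed by UPLC-MS/MS. Parameters derived from the blood concentration-time curve.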

[21] = Volume of distribution at steady state in Sprague-Dawley rat at 1 mg/kg, iv administered as bolus dose by UPLC-MS/MS analysis; format: ADME, organism-based; conditions: Sprague-Dawley, in vivo, read-out: Vdss; how it was run: as §6
[22] = Half-life in Sprague-Dawley rat at 1 mg/kg, iv administered as bolus dose by UPLC-MS/MS analysis; format: ADME, organism-based; conditions: Sprague-Dawley, in vivo; how it was run: as §6
[23] = Cmax in Sprague-Dawley rat at 3 mg/kg, po administered via gavage by UPLC-MS/MS analysis; format: ADME, organism-based; design: route oral, dose 3 mg/kg; conditions: in vivo
How it was run: (§7)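 Oral gavage solution, 3 mg free base/kg (10 mL/kg; 0.5% w/v HPMC, 0.4% v/v Tween 80, 0.5% v/v benzyl alcohol), given to male Sprague Dawley rats (n=3). Blood taken at 5, 15, 30 min and 1, 2, 4, 6, 8, 24, 30 h, mixed with two volumes water, analysed by UPLC-MS/MS.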

[24] = Tmax in Sprague-Dawley rat at 3 mg/kg, po administered via gavage by UPLC-MS/MS analysis; format: ADME, organism-based; conditions: in vivo; how it was run: as §7
[25] = AUC in Sprague-Dawley rat at 3 mg/kg, po administered via gavage by UPLC-MS/MS analysis; format: ADME, organism-based; design: dose 3 mg/kg; conditions: in vivo; how it was run: as §7
[26] = Oral bioavailability in Sprague-Dawley rat at 3 mg/kg administered via gavage by UPLC-MS/MS analysis; format: ADME, organism-based; conditions: in vivo; how it was run: as §7

O=C(NCCN1CCCC1)c1cc(NCCCN2CCOCC2)nc2ccc(F)cc12
EC50 (Plasmodium falciparum): 0.07 µM
EC50 (MRC5): 41 µM
CLH [1]: 0.8 mL/min/g
solubility kinetic [2]: 230 µM (≈ 98.8 µg/mL)
Papp at 5 h, 10 µM [3]: 0.23 ×10⁻⁶ cm/s
CLH [4]: < 0.5 mL/min/g
CLH [5]: < 0.5 mL/min/g
PPB [6]: 59%
IC50 [7]: > 11 µM
inhibition at 11 µM (hERG (KCNH2)): 16%
clearance [8]: 14 mL/min/kg
Vd [9]: 3 L/kg
half-life [10]: 3.2 h
Cmax [11]: 315 ng/mL
AUC [12]: 1550 ng·h/mL
Tmax [13]: 2 h
bioavailability [14]: 15%
Activity (Plasmodium berghei [15]): 93%
Survival (Plasmodium berghei [16]): 7 days
MTD at 96 h [17]: 300 mg/kg

O=C(NCCNC1CC1)c1cc(-c2ccc(CN3CCOCC3)cc2)nc2ccc(F)cc12
EC50 (Plasmodium falciparum): 0.002 µM
CLH [1]: 2 mL/min/g
Papp at 5 h, 10 µM [3]: 4.9 ×10⁻⁶ cm/s
EC50 (HepG2): > 50 µM

O=C(NCCN1CCCC1)c1cc(-c2ccc(CN3CCOCC3)cc2F)nc2ccc(F)cc12
EC50 (Plasmodium falciparum): 0.002 µM
EC50 (MRC5): 41 µM
CLH [1]: < 0.5 mL/min/g
solubility kinetic [2]: 208 µM (≈ 100 µg/mL)
Papp at 5 h, 10 µM [3]: 13.2 ×10⁻⁶ cm/s
CLH [4]: < 0.5 mL/min/g
CLH [5]: 1.5 mL/min/g
Activity (Plasmodium berghei [18]): 99.9%
Survival (Plasmodium berghei [19]): 14 days
clearance [20]: 32 mL/min/kg
Vd [21]: 10 L/kg
half-life [22]: 4 h
Cmax [23]: 29 ng/mL
Tmax [24]: 8 h
AUC [25]: 507 ng·h/mL
bioavailability [26]: 33%
